Measurements taken from ChEMBL document CHEMBL1833877, “Antinociceptive properties of bergenin” (J Nat Prod, 2011).

Columns and labels:
Conditions in all cases: in vivo
Mus musculus [1] = test: Toxicity in mouse assessed as renal function measuring serum urea level at 50 mg/kg, ip for seven consecutive days relative to control; type: organism-based; design: dose 50 mg/kg, route intraperitoneal
In short: (§1)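 Once-daily ip dosing for seven consecutive days in male mice (22–28 g), with vehicle (2% DMSO in saline) as control. At the end of treatment, blood taken from the retro-orbital plexus under light anesthesia. Serum obtained without anticoagulant by centrifugation at 2500 rpm for 15 min, then assayed biochemically for urea and creatinine. Means ± SEM, 6–9 animals per group.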

Mus musculus [2] = test: Toxicity in mouse assessed as renal function measuring serum creatinine level at 50 mg/kg, ip for seven consecutive days relative to control; type: organism-based; design: dose 50 mg/kg, route intraperitoneal; in short: as §1
Mus musculus [3] = test: Toxicity in mouse assessed as liver function measuring serum ALT level at 50 mg/kg, ip for seven consecutive days relative to control; type: organism-based; design: dose 50 mg/kg, route intraperitoneal
In short: (§2)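 Mice were weighed and dosed ip once daily for 7 consecutive days, vehicle controls alongside, and monitored for toxic signs and general appearance. At the end, retro-orbital blood was taken under light anesthesia for leukocyte counts. Serum, from blood centrifuged at 2500 rpm for 15 min without anticoagulant, was used for ALT and AST.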

Mus musculus [4] = test: Toxicity in mouse assessed as liver function measuring serum AST level at 50 mg/kg, ip for seven consecutive days relative to control; type: organism-based; design: dose 50 mg/kg, route intraperitoneal; in short: as §2
Mus musculus [5] = test: Toxicity in mouse assessed as leukogram at 50 mg/kg, ip for seven consecutive days relative to control; type: organism-based; design: dose 50 mg/kg, route intraperitoneal; in short: as §2
Mus musculus [6] = test: Toxicity in mouse assessed as gastric inflammation at 50 mg/kg, ip for seven consecutive days relative to control; type: organism-based, Stomach; design: dose 50 mg/kg, route intraperitoneal
In short: (§3)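 After 7 daily ip doses, stomachs were cryosectioned at 3 μm and stained with H&E. Sections were scored blind 0–4 for inflammatory infiltrate, edema, epithelial loss and necrosis. Ten fields (40×) were read per section, means ± SEM.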

Mus musculus [7] = test: Toxicity in mouse assessed as gastric ulcer at 50 mg/kg, ip for seven consecutive days relative to control; type: organism-based, Stomach; design: dose 50 mg/kg, route intraperitoneal; in short: as §3
Mus musculus [8] = test: Toxicity in mouse assessed as inflammatory cell infiltrate in gastric mucosa at 50 mg/kg, ip for seven consecutive days relative to control; type: organism-based; design: dose 50 mg/kg, route intraperitoneal; in short: as §3
Mus musculus [9] = test: Toxicity in mouse assessed as edema in gastric mucosa at 50 mg/kg, ip for seven consecutive days relative to control; type: organism-based; design: dose 50 mg/kg, route intraperitoneal; in short: as §3
Mus musculus [10] = test: Toxicity in mouse assessed as necrosis in gastric mucosa at 50 mg/kg, ip for seven consecutive days relative to control; type: organism-based; design: dose 50 mg/kg, route intraperitoneal; in short: as §3
Mus musculus [11] = test: Toxicity in mouse assessed as reduction in corporal mass at 100 mg/kg, ip for seven consecutive days relative to control; type: organism-based; design: dose 100 mg/kg, route intraperitoneal; in short: as §2
Mus musculus [12] = test: Toxicity in mouse assessed as change in general appearance at 100 mg/kg, ip for seven consecutive days relative to control; type: organism-based; design: dose 100 mg/kg, route intraperitoneal; in short: as §2
Mus musculus [13] = test: Toxicity in mouse assessed as renal function measuring serum urea level at 100 mg/kg, ip for seven consecutive days relative to control; type: organism-based; design: dose 100 mg/kg, route intraperitoneal; in short: as §1
Mus musculus [14] = test: Toxicity in mouse assessed as renal function measuring serum creatinine level at 100 mg/kg, ip for seven consecutive days relative to control; type: organism-based; design: dose 100 mg/kg, route intraperitoneal; in short: as §1
Mus musculus [15] = test: Toxicity in mouse assessed as liver function measuring serum ALT level at 100 mg/kg, ip for seven consecutive days relative to control; type: organism-based; design: dose 100 mg/kg, route intraperitoneal; in short: as §2
Mus musculus [16] = test: Toxicity in mouse assessed as liver function measuring serum AST level at 100 mg/kg, ip for seven consecutive days relative to control; type: organism-based; design: dose 100 mg/kg, route intraperitoneal; in short: as §2
Mus musculus [17] = test: Toxicity in mouse assessed as leukogram at 100 mg/kg, ip for seven consecutive days relative to control; type: organism-based; design: dose 100 mg/kg, route intraperitoneal; in short: as §2
Mus musculus [18] = test: Toxicity in mouse assessed as gastric inflammation at 100 mg/kg, ip for seven consecutive days relative to control; type: organism-based, Stomach; design: dose 100 mg/kg, route intraperitoneal; in short: as §3
Mus musculus [19] = test: Toxicity in mouse assessed as gastric ulcer at 100 mg/kg, ip for seven consecutive days relative to control; type: organism-based, Stomach; design: dose 100 mg/kg, route intraperitoneal; in short: as §3
Mus musculus [20] = test: Toxicity in mouse assessed as inflammatory cell infiltrate in gastric mucosa at 100 mg/kg, ip for seven consecutive days relative to control; type: organism-based; design: dose 100 mg/kg, route intraperitoneal; in short: as §3
Mus musculus [21] = test: Toxicity in mouse assessed as edema in gastric mucosa at 100 mg/kg, ip for seven consecutive days relative to control; type: organism-based; design: dose 100 mg/kg, route intraperitoneal; in short: as §3
Mus musculus [22] = test: Toxicity in mouse assessed as necrosis in gastric mucosa at 100 mg/kg, ip for seven consecutive days relative to control; type: organism-based; design: dose 100 mg/kg, route intraperitoneal; in short: as §3
Mus musculus [23] = test: Neurotoxicity in mouse assessed as effect on motor coordination at 100 mg/kg, ip after 40 mins by Rotarod test

Measured: Activity

COc1c(O)cc2c(c1O)[C@@H]1O[C@H](CO)[C@@H](O)[C@H](O)[C@H]1OC2=O [BERGENIN]
Non-toxic: Mus musculus [1] | Mus musculus [2] | Mus musculus [3] | Mus musculus [4] | Mus musculus [5] | Mus musculus [6] | Mus musculus [7] | Mus musculus [8] | Mus musculus [9] | Mus musculus [10] | Mus musculus [11] | Mus musculus [12] | Mus musculus [13] | Mus musculus [14] | Mus musculus [15] | Mus musculus [16] | Mus musculus [17] | Mus musculus [18] | Mus musculus [19] | Mus musculus [20] | Mus musculus [21] | Mus musculus [22] | Mus musculus [23]
